Assay results pooled from the literature.
Lines come from different studies, so protocols differ.
Target: Serine/threonine-protein kinase NIM1 (NIM1K, Homo sapiens, UniProt Q8IY84)

O=C(Nc1cnn(-c2csc(C(=O)NC3COC3)c2)c1)Nc1c(F)cccc1Cl
remaining activity (enzyme activity; inhibitor; 5 µM): 70.7%

COc1cc(-c2cn(C3CCc4ccccc4N(CC(F)(F)F)C3=O)nn2)ccc1-n1ccc(C)n1 (centres unmarked)
remaining binding (cell-free assay; competition with immobilised ligand; 1 µM): 80%

Cc1ccc(NC(=O)c2ccc(C)c(C(F)(F)F)c2)cc1C#Cc1nn(C2CCC(O)CC2)c2ncnc(N)c12 (centres unmarked)
remaining signal (cell-free assay; 10 µM): 131%

CN1CC(Oc2cnc(C#N)cc2-c2ccn3nc(NC(=O)C4CC4)cc3c2)C1
inhibition (enzyme activity; inhibitor; 1 µM): 8%

CC/C(=N\NC(=O)NCc1cccc(O)c1)c1ccc(O)c(C)c1O
inhibition (enzyme activity; inhibitor; 0.1 µM): -2.9%

Nc1ncnc2occ(-c3ccc(NC(=O)Nc4cc(C(F)(F)F)ccc4F)cc3)c12
remaining signal (cell-free assay; inhibitor; 20 µM): 67%

Cc1cc(NC(=O)c2cccc3cc(-c4cccc5[nH]nc(N)c45)ccc23)ccc1F
activity vs control (enzyme activity; inhibitor; 0.1 µM): 115%

Cc1cnc(NC2CCOCC2)nc1-n1cnc(C(=O)NC(CN)c2cc(F)cc(Cl)c2)c1 (centres unmarked)
remaining activity (enzyme activity; inhibitor; radiometric; 1 µM): 40%

COc1cc(Cl)c(C(=O)N[C@@H](CN[C@H]2CC[C@@H](N)CC2)Cc2ccc(C#N)cc2)cc1-c1ccc(CN[C@H](C)c2ccc(C)cc2)o1
remaining activity (enzyme activity; inhibitor; 1 µM): 98%

Cc1c(C(=O)O)cc(-c2ccc(C3CCNCC3)cc2)c2ccc(-c3ccc(C(F)(F)F)cc3)cc12
remaining binding (binding; competition with immobilised ligand; 1 µM): 92%

O=C(Nc1cnn(-c2csc(C(=O)NC3COC3)c2)c1)Nc1ccccc1Cl
remaining activity (enzyme activity; inhibitor; 5 µM): 101%
